Data as given in paper PMC9727797 (Molecular Biology of the Cell, 2022).

Experiments:
RPE-1 cells = experiment: Live cell imaging of metaphase duration; type: cell-based, human; conditions: Munesib-1 50 µM, Fift-IN and GW108X 25 µM
KIF15-N700 = target: T1, KIF15-N700 (Homo sapiens, UniProt Q9NS87); experiment: Microtubule gliding assay; type: biochemical; conditions: 25 µM, singlicate
T1 sequence (Q9NS87 1-700 limits assumed): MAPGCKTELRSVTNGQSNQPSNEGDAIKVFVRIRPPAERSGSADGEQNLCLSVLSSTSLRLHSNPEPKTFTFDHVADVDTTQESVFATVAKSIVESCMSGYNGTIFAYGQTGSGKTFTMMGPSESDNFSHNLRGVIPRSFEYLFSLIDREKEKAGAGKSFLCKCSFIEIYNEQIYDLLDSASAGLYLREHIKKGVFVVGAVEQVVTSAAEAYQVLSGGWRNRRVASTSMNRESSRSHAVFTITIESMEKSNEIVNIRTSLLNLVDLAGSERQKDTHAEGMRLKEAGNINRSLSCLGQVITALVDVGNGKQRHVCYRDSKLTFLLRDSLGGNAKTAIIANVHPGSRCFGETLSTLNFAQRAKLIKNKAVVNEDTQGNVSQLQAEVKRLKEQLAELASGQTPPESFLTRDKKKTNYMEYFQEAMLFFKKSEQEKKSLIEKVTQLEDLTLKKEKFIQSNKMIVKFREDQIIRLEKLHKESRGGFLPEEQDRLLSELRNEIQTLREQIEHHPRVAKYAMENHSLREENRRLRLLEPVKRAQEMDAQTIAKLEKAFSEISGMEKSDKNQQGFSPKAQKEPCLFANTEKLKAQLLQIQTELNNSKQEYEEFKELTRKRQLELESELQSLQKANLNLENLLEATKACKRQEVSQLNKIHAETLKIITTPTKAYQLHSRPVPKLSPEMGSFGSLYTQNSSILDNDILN
In short: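 His6-KIF15-N700 was expressed in High Five insect cells, then purified by Ni-NTA and Superdex 200 gel filtration. Microtubule gliding was imaged every 5 s for 1 min at 100×. Velocity was taken as distance travelled in 1 min, from ≥15 microtubules at each of three slide locations (n ≥ 50 per slide). Concentration-response curves used eight concentrations from 10 nM up to 30 or 100 µM, in triplicate. Single-point derivative tests used 25 µM.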

KIRC-1 cells = experiment: Preanaphase spindle monopolarity, KIRC-1 cells; type: cell-based, human; conditions: 25 µM
In short: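 TP53–/– RPE-1 and KIRC-1 cells were grown in DMEM with 10% FBS, penicillin and streptomycin; KIRC-1 medium also contained 10 μM STLC. Cells on coverslips were treated overnight with increasing test-compound concentrations or DMSO. They were then methanol-fixed and stained for KIF15, tubulin and DNA. Preanaphase spindles were scored monopolar or bipolar, in triplicate with n = 100 per replicate (± SEM).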

TP53–/– RPE-1 cells = experiment: STLC selection; type: cell-based, human; conditions: 24 d; 10 μM STLC; some cells acquired resistance and formed colonies

O=C1Nc2ccc(C(=O)c3ccco3)cc2/C1=C/c1cc(Cl)c(O)c(Cl)c1 [GW108X, reference compound]
metaphase duration (metaphase plate formation until anaphase onset) (RPE-1 cells): significant increase in metaphase duration

CSc1ncc2c(n1)-c1ccc(C(=O)O)cc1N(C)S2(=O)=O [M-201, 6-methyl-2-(methylthio)-6H-benzo[c]pyrimido[4,5-e][1,2]thiazine-8-carboxylic acid 5,5-dioxide]
% inhibition of KIF15 microtubule gliding activity (KIF15-N700): blocked KIF15 activity as effectively as Munesib-1

CSc1ncc2c(n1)-c1ccc(C(=O)N3CCNCC3)cc1N(C)S2(=O)=O [M-205, (6-methyl-2-(methylthio)-5,5-dioxido-6H-benzo[c]pyrimido[4,5-e][1,2]thiazin-8-yl)(piperazin-1-yl)methanone]
monopolarity index compared with the parent compound (KIRC-1 cells): substantially increased the monopolarity index

CSc1ncc2c(n1)-c1ccc(CO)cc1N(C)S2(=O)=O [M-206, 8-(hydroxymethyl)-6-methyl-2-(methylthio)-6H-benzo[c]pyrimido[4,5-e][1,2]thiazine 5,5-dioxide]
% inhibition of KIF15 microtubule gliding activity (KIF15-N700): blocked KIF15 activity as effectively as Munesib-1

N[C@@H](CSC(c1ccccc1)(c1ccccc1)c1ccccc1)C(=O)O [STLC, S-trityl-L-cysteine]
cell killing by STLC alone (TP53–/– RPE-1 cells): killed the majority
